The target in assay [1] is T1, human arginase I (Homo sapiens, UniProt P05089).
T1 sequence (P05089 1-322): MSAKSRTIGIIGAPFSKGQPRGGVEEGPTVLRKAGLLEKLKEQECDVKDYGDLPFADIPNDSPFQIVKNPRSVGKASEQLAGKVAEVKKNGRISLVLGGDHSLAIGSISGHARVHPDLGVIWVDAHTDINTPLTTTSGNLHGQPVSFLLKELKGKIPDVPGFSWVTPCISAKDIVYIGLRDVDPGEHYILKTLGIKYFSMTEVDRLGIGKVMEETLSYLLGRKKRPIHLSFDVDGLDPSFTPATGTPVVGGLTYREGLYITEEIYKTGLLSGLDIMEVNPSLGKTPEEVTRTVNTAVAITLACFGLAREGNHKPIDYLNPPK
The assay is described as follows: Fixed-point kinetic assay with [14C-guanidino]-L-arginine. Type of assay: biochemical. Conditions: for mode of inhibition: from Lineweaver-Burk plots. The essentials:
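Affinity derived from a replot of v0/vi (velocity without/with inhibitor) against inhibitor concentration. Mode of inhibition (competitive or noncompetitive) assigned from Lineweaver-Burk plots at several inhibitor concentrations.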

The subject of assay [2] is airways hyperresponsiveness in OVA/OVA Balb/C mice. Type of assay: in vivo, mouse. The essentials:
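Female Balb/C mice (6–8 weeks) were sensitized i.p. with 25 μg OVA plus 1 mg aluminium hydroxide on days 0 and 7, then given nebulized 6% OVA in PBS, or PBS, 25 min/day on days 14–20. On day 21: ketamine/xylazine anaesthesia, intubation, FlexiVent ventilation.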

Assay [3] has the same test system. The conditions noted are these: cited from earlier work.
Setting [4] is: OVA/OVA mice, nebulized 80 μg/g.

“Also recorded” adds a separate entry of the source. Where two headings read alike, the source gives them in different places.

Here are results for six compounds from paper PMC2874077 (Journal of medicinal chemistry, 2010).

As to `Nc1ncc[nH]1` [2-Aminoimidazole, reference compound], the mode of inhibition result in assay [1] is “noncompetitive”.

With `Nc1ncc(C[C@H](N)C(=O)O)[nH]1` [2AH, L-2-aminohistidine], the mode of inhibition result in assay [1] was “noncompetitive”.

For the compound `Nc1nccn1CCC[C@H](N)C(=O)O` [A1P, 2-(S)-amino-5-(2-aminoimidazol-1-yl)-pentanoic acid], the mode of inhibition result in assay [1] is recorded as “competitive”. In assay [2] (setting [4]), the “maximum resistance of the central airways (RN) following methacholine challenge” value is given as “significantly attenuated; also recorded: notably decreased” and the “total resistance of the respiratory system (R) following methacholine challenge” value is recorded as “attenuated significantly”. Also, the airways hyperresponsiveness entry in assay [2] (murine model of allergic airways inflammation) was “significantly attenuates; also recorded: significantly reduces”.

`Nc1ncc(CCCC(N)C(=O)O)[nH]1` (stereo not shown) [A4P, 2-amino-5-(2-aminoimidazol-4-yl)-pentanoic acid]: the inhibitory activity result in assay [1] (enzymological assay) was “lacks inhibitory activity”.

`Nc1ncc(CC[C@H](N)C(=O)O)[nH]1` [AHH, 2-aminohomohistidine]: the mode of inhibition result in assay [1] is given as “competitive”.

Turning to `N[C@@H](CSCCB(O)O)C(=O)O` [BEC, S-(2-boronoethyl)-L-cysteine], the airways hyperresponsiveness entry in assay [3] (murine models of allergic airways inflammation ref 8a) is given as “reduces”. For the same compound, the “maximum central airways responsiveness (RN max) to methacholine” value in assay [3] (same model, earlier study ref 8a) is given as “attenuates”.
